KCNK3 inh = human KCNK3 channel inhibition, primary screen | hit rate 0.84% among 340,000 | O14649 | CHO-KCNK3 thallium flux, FluxOR fluorescence; active compounds read low | B-score at 10 µM;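 active = B-score under library mean minus 4 SD, starting fluorescence ratio at most library mean plus 5 SD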;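 also: more negative B-score means stronger inhibition of thallium flux through KCNK3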
hERG rescue = compounds protecting human hERG from proarrhythmic drug block | AID 1511 | activation (rescue from dofetilide block), less the hit threshold, % at 10 µM | CHO-hERG, FluxOR thallium flux, dofetilide IC70 present | hit rate 0.51% among 310,000;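 active = activation above the mean of controls blocked by dofetilide plus 5 SD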;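 also: thallium influx through hERG after potassium depolarization seen as dye fluorescence rise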
KCNQ1 pot = potentiators or activators of human KCNQ1 potassium channel; P51787; CHO-K1 KCNQ1, thallium flux FluxOR fluorescence; active compounds read high; B-score at 10 µM; hit rate 0.35% among 310,000; AID 2648;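 active = fluorescence ratio B-score, a plate-corrected score, at least three library SD, with initial intensity B-score within 5 SD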
Target sequence (P51787 whole entry, looked up): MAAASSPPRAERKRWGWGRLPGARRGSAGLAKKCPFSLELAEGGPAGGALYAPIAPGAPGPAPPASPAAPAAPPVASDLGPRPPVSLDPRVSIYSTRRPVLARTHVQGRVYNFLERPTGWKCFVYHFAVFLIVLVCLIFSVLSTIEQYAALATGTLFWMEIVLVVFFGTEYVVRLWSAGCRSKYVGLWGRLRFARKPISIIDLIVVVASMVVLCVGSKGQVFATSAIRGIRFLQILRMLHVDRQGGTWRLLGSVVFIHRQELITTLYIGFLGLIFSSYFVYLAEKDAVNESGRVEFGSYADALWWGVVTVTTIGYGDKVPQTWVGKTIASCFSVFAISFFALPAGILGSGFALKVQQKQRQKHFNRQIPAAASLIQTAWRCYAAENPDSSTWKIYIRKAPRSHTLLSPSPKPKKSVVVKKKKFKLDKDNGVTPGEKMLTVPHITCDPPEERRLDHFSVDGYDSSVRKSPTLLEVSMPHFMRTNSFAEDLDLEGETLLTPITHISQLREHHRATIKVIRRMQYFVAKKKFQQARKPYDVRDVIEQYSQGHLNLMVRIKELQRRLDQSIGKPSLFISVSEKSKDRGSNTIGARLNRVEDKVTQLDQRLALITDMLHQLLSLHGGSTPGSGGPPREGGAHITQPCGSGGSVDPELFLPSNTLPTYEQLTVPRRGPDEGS
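Assay system: stable KCNQ1 CHO-K1 line; medium: assay buffer, equal DMSO in all wells; timing: 90 min dye loading and 20 min compound exposure, both at room temperature; technique: kinetic FluxOR thallium fluorescence, 10-s 1-Hz baseline, 110-s post-stimulus read; read-out basis: B score of baseline-normalized fluorescence ratio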
KCNQ1 block = inhibitors of human KCNQ1 potassium channel. P51787. CHO-K1 KCNQ1, FluxOR thallium flux fluorescence; active compounds read high. B-score at 10 µM. hit rate 1.3% among 310,000;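 active = compounds whose thallium flux B-score, printed positive for inhibition, exceeds three library SD while starting fluorescence stays within three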;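 also: channel opened by potassium depolarization with thallium stimulus after 20 min compound exposure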
Kir21 inh = inhibitors of mouse Kir2.1 inward-rectifier potassium channel. HEK293-Kir2.1, FluxOR thallium flux fluorescence; active compounds read low. B-score at 10 µM. hit rate 0.85% among 310,000. AID 1672;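 active = fluorescence ratio B-score at or below minus 3 SD of library scores, with starting-brightness B-score within 2 SD, cut at about -4.2 in these data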;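 also: channel flux triggered by added potassium and thallium sulfate stimulus; B-score of peak minus minimum fluorescence over baseline after thallium stimulus; more negative B-score means stronger Kir2.1 block with less thallium influx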
KCNK9 block = human KCNK9 channel inhibition; Q9NPC2; HEK293 KCNK9, FluxOR thallium flux fluorescence; active compounds read low; B-score at 10 µM; hit rate 1.2% among 310,000;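 active = ratio B-score over 3 SD below the library mean, with starting fluorescence within 5 SD of its mean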;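 also: negative B-score means less thallium flux so channel inhibition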
KCNK9 inh conf = confirmation of human KCNK9 potassium channel inhibitors; shares compounds with KCNK9 block; HEK293 KCNK9 cells, FluxOR thallium flux fluorescence; inhibition, % at 10 µM; hit rate 43% among 4,900;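 active = thallium signal inhibited by more than 5 SD of the compound-free buffer control wells, on both duplicate plates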
Kir21 sel = mouse Kir2.1 off-target activity of KCNK9 modulators. shares compounds with KCNK9 block. Kir2.1 cells, FluxOR thallium flux fluorescence. inhibition, % at 10 µM. hit rate 4% among 4,900;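 active = thallium signal drop more than 5 SD beyond the mean of the no-compound control wells, seen in both duplicate plates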;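 also: signal is fluorescence rise after thallium addition divided by baseline fluorescence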
HEK293 Tl ctr = non-induced cell nonspecific activity of KCNK9 modulators. shares compounds with KCNK9 block. non-induced KCNK9-HEK293, FluxOR thallium flux. inhibition, % at 10 µM. hit rate 40% among 4,900;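 active = thallium signal drop beyond 5 SD of the untreated control mean, on both duplicate plates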
Large screens that a line does not name were inactive (follow-up assays come after a bar, where shown). This is a sample that favours compounds with a hit; in the whole collection about 3.7% have one here.

O=C1C(Cl)=C(NC2CCCCC2)C(=O)N1Cc1ccccc1	none | KCNK9 inh conf inactive | Kir21 sel inactive | HEK293 Tl ctr inactive
COc1ccc(NC2CCCN(C(=O)c3ccc4[nH]c(C)c(C)c4c3)C2)cc1 (stereo not drawn)	KCNK9 block -12 | KCNK9 inh conf inactive | Kir21 sel inactive | HEK293 Tl ctr inactive
CCn1c(SCc2cccc(C)c2)nnc1-c1ccccc1	Kir21 inh -6.1 | KCNK9 inh conf inactive | Kir21 sel inactive | HEK293 Tl ctr inactive
COC(=O)C(Cc1ccc(OC(=O)c2ccc(C(F)(F)F)cc2)cc1)N1Cc2ccccc2C1=O (stereo not drawn)	KCNQ1 block 6 | KCNK9 inh conf inactive | Kir21 sel inactive | HEK293 Tl ctr inactive
c1csc(-c2noc(COc3ccc4c(c3)CCCC4)n2)c1	none | KCNK9 inh conf inactive | Kir21 sel inactive | HEK293 Tl ctr inactive
O=C(COC(=O)C1CCCCC1)Nc1cccc(Br)c1	none (no result: hERG rescue, KCNQ1 pot, KCNQ1 block, Kir21 inh, KCNK9 block)
CCN(CC(=O)Nc1ccccc1OC)CC(=O)Nc1ccccc1-c1ccccc1	none
CCCC[C@@H]1C=C(C(=O)O)[C@H](c2ccc(C#N)cc2)N1S(=O)(=O)c1ccc(C)cc1	none (no result: hERG rescue, KCNQ1 pot, KCNQ1 block, Kir21 inh, KCNK9 block)
CCOc1cc(/C=N/Nc2nc3ccccc3[nH]2)cc(Br)c1OCC(=O)N(C)C	KCNK9 block -11 | KCNK9 inh conf 58% | Kir21 sel inactive | HEK293 Tl ctr inactive
COc1ccc(/C=N\NC(=O)c2ccc(-c3ccccc3)cc2)cc1COC(C)=O	none
Clc1ccc(CSc2snnc2-c2ccccc2)c(Cl)c1	KCNQ1 block 7 | KCNK9 inh conf inactive | Kir21 sel inactive | HEK293 Tl ctr 25%
O=C(Nc1ccsc1C(=O)O)c1ccccc1Cl	none
COc1ccccc1C/C(N)=N/OC(=O)COc1ccccc1C	none | KCNK9 inh conf inactive | Kir21 sel inactive | HEK293 Tl ctr inactive
COc1cccc(COCCN2CCN(S(=O)(=O)c3ccc(C)cc3)CCC2=O)c1	none | KCNK9 inh conf inactive | Kir21 sel inactive | HEK293 Tl ctr inactive
Cc1ccc(-c2ccc(/C=C3\C(=O)ON=C3c3ccccc3)o2)c([N+](=O)[O-])c1	KCNQ1 pot 8 | KCNK9 inh conf inactive | Kir21 sel inactive | HEK293 Tl ctr 32.0%
CC(C)(C)C1=NN(c2ccc([N+](=O)[O-])cc2)C(c2ccccc2)C1 (stereo not drawn)	KCNQ1 block 9, KCNK9 block -8.8 | KCNK9 inh conf 44% | Kir21 sel inactive | HEK293 Tl ctr 48%
CC(C)(C)c1ccc(CN(Cc2ccco2)Cc2nnnn2C2CCCC2)cc1	KCNQ1 block 6, KCNK9 block -14 | KCNK9 inh conf 62.0% | Kir21 sel inactive | HEK293 Tl ctr 49.0%
Cc1ccc(NC(=O)CN(c2ccccc2)S(=O)(=O)N(C)C)cc1	none
C[C@@H](CSc1ccccc1)CN1CC[C@H](C(C)(C)C)CCC1=O	Kir21 inh -5.29 | KCNK9 inh conf inactive | Kir21 sel inactive | HEK293 Tl ctr inactive
Cc1ccc(C(=O)Nn2c(N)c(S(=O)(=O)c3ccc(C)cc3)c3nc4ccccc4nc32)cc1	none
CCCn1c(/C=C/c2ccccc2)nc2ccccc21	none
COc1ccccc1NC(=O)NNC(=O)c1ccncc1	none (no result: hERG rescue, KCNQ1 pot, KCNQ1 block, Kir21 inh, KCNK9 block)
c1ccc(-c2nc(NCc3cccnc3)c3oc4ccccc4c3n2)cc1	hERG rescue 7.9, KCNK9 block -10.4 | KCNK9 inh conf 38.0% | Kir21 sel inactive | HEK293 Tl ctr 32.0%
NC(=O)CC(NC(=O)c1ccc(Br)cc1)c1ccc(N2CCC(Cc3ccccc3)CC2)c([N+](=O)[O-])c1 (stereo not drawn)	KCNK9 block -9.5 | KCNK9 inh conf 55% | Kir21 sel inactive | HEK293 Tl ctr 32%
CSc1nc(C(=O)N2CCCC(C(=O)c3ccc(Cl)cc3)C2)cs1 (stereo not drawn)	none | KCNK9 inh conf inactive | Kir21 sel inactive | HEK293 Tl ctr inactive
Cc1cccc(C(=O)Nc2ccccc2C(=O)OCC(=O)Nc2ccc(C#N)cc2)c1	KCNK9 block -9.3 | KCNK9 inh conf 32.0% | Kir21 sel inactive | HEK293 Tl ctr 28.0%
COc1ccc(N2CC(C)Cn3c2nc2c3c(=O)n(Cc3ccc(C)cc3)c(=O)n2C)c(OC)c1 (stereo not drawn)	none | KCNK9 inh conf inactive | Kir21 sel inactive | HEK293 Tl ctr inactive
O=C(NC(=S)N1CCCCC1CO)c1cccs1 (stereo not drawn)	none (no result: hERG rescue, KCNQ1 pot, KCNQ1 block, Kir21 inh, KCNK9 block)
COc1cc(OC)c(OC)cc1CN1CCCC(C(=O)c2ccccc2SC)C1 (stereo not drawn)	none | KCNK9 inh conf inactive | Kir21 sel inactive | HEK293 Tl ctr inactive
Cc1ccc(NC(=O)C2CCN(S(=O)(=O)c3c(C)noc3C)CC2)cc1C	none
Cc1ccc(C)c(C(=O)COC(=O)C2CCN(c3ccc(C(F)(F)F)cn3)CC2)c1	none | KCNK9 inh conf inactive | Kir21 sel inactive | HEK293 Tl ctr inactive
CCN(Cc1ccccc1)S(=O)(=O)c1ccc(C(=O)N(CCCN(C)C)c2nc3ccc(F)cc3s2)cc1	none
O=C(/C=C/c1ccc(-c2ccccc2[N+](=O)[O-])o1)c1ccccc1	KCNK9 block -8.48 | KCNK9 inh conf 40.5% | Kir21 sel inactive | HEK293 Tl ctr 28.5%
CCc1ccc(OCCNC(=O)c2ccccc2SCc2ccccc2)cc1	KCNQ1 block 7 | KCNK9 inh conf inactive | Kir21 sel inactive | HEK293 Tl ctr 37%
O=C(CSc1ccc2ccccc2n1)c1ccc2c(c1)OCO2	KCNK9 block -8.3 | KCNK9 inh conf 39% | Kir21 sel inactive | HEK293 Tl ctr 36%
O=c1c2cc(-c3ccccc3)sc2ncn1/N=C/c1ccco1	none | KCNK9 inh conf inactive | Kir21 sel inactive | HEK293 Tl ctr inactive
COc1cc(CN2CCCC(C(=O)c3ccccc3SC)C2)cc(OC)c1 (stereo not drawn)	none | KCNK9 inh conf inactive | Kir21 sel inactive | HEK293 Tl ctr inactive
CCOc1ccccc1C1N=C(c2ccc(OC)cc2)CC(c2ccccc2O)N1 (stereo not drawn)	none | KCNK9 inh conf inactive | Kir21 sel inactive | HEK293 Tl ctr inactive
CC1(C(=O)Nc2cccc(C(F)(F)F)c2)CO1 (stereo not drawn)	none (no result: KCNK3 inh)
CC(=O)Nc1ccc(CN2CCCC(C(=O)c3cccc(C(F)(F)F)c3)C2)cc1 (stereo not drawn)	none
CCSc1cc(N2CCCC2)nc(-c2ccc(C)cc2)n1	none
CCCCC(=O)Nc1cccc(-c2nc3ncccc3o2)c1	KCNK9 block -11 | KCNK9 inh conf 34% | Kir21 sel inactive | HEK293 Tl ctr inactive
Cc1ccc(SCCN2CCN(CC(C)C)CCC2=O)cc1	none | KCNK9 inh conf inactive | Kir21 sel inactive | HEK293 Tl ctr inactive
CCOC(=O)c1c(C)n(C)c2ccc(O)c(CN3CCC(C)CC3)c12	none
CCOC(=O)C1CCCN(C(=O)c2ccc(Cl)c(S(=O)(=O)N3CCCCCC3)c2)C1 (stereo not drawn)	none | KCNK9 inh conf inactive | Kir21 sel inactive | HEK293 Tl ctr inactive

Screening data deposited in PubChem BioAssay by Johns Hopkins Ion Channel Center.
